# A selection: hits, their analogues and other compounds. The true share with any hit is near 2.1%.
# CXCR6 inh = CXCR6 receptor inhibitors, primary screen, cell-based, beta-arrestin, luminescence, CHO-K1 PathHunter, 1536-well | C-X-C chemokine receptor type 6 (Homo sapiens), O00574 | inhibition, % at 20 µM | hit rate 0.36% among 360,000 | AID 602244, 2012; in the data active = inhibition above about 34%, passing the limit was not always enough;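 note: antagonist mode with CXCL16 agonist at 10 nM final; 0% = 10 nM CXCL16 with DMSO and 100% = unstimulated wells without agonist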
# EBI2 antag = EBI2 receptor antagonists, beta-arrestin recruitment, primary screen, cell-based, luminescence, 7a,25-OHC stimulation, uHTS; hit rate 0.81% among 360,000; inhibition, % at 5 µM; 7a,25-OHC stimulated; G-protein coupled receptor 183 (Homo sapiens), P32249; in the data active = inhibition above about 38%;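 note: enzyme fragment complementation signal reports receptor beta-arrestin coupling in cells; 0% = agonist plus DMSO wells and 100% = wells without agonist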
# APJ antagonist = antagonists of human apelin receptor APJ, primary screen, CHO-K1 cells, beta-arrestin complementation, luminescence; inhibition, % at 20 µM; hit rate 0.32% among 330,000; AID 2521, 2010;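 active = inhibition above about 40% at 20 µM, limit read from the data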;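 note: cells challenged with 10 nM apelin-13 agonist together with compound; plate controls were apelin-13 plus DMSO wells for no effect and DMSO wells lacking apelin-13 for full effect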
# CCR6 antagonist = CCR6 receptor antagonists, primary screen, cell-based, CHO-K1, luminescence, beta-arrestin, uHTS; CHO-K1 CCR6 PathHunter beta-arrestin, CCL20-stimulated; inhibition, % at 20 µM; hit rate 0.49% among 340,000;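 active = compounds whose inhibition of the agonist-driven luminescence signal at 20 µM reaches about 50%, limit read from the data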;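 note: cells stimulated with CCL20 at 14 nM final; plate controls were DMSO with CCL20 for no effect and DMSO without agonist for full effect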
# APJ ag = agonists of human apelin receptor APJ, primary screen, CHO-K1 cells, PathHunter beta-arrestin, luminescence; P35414; 0% DMSO wells, 100% apelin; activation, % at 20 µM; hit rate 0.11% among 330,000;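 active = activation more than six SD over the plate average, tested at 20 µM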;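 note: 0% = DMSO alone and 100% = apelin-13 at 10 nM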
#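 Test system: CHO-K1 APJ beta-arrestin complementation cell line | Compound: Single test compound dose, 20 µM final, 1% DMSO | Incubation: Compound 90 min 25 °C, reagent 1 h | Measured by: beta-gal luminescence | Read-out basis: APJ–arrestin association signal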
# m5-HT2A agonist = mouse Htr2a agonists via beta-arrestin recruitment, primary screen, cell-based, luminescence; CHO-K1 mHTR2A beta-arrestin complementation; percent of 30 µM serotonin response; activation, % at 7.6 µM; hit rate 0.66% among 360,000;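 active = activation above a run cutoff, the mean activation of all tested compounds plus 3 SD, cut at about 14% in these data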;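 note: 0% = plate median of compound wells and 100% = 30 µM serotonin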
# OPRM1 ag = OPRM1 agonists via beta-arrestin recruitment, confirmation, counter-screen for mouse HTR2A agonist project, cell-based, luminescence, single concentration; U2OS OPRM1 beta-arrestin PathHunter; DMSO 0%, DAMGO 9.3 µM 100%; activation, % at 9.3 µM; hit rate 5.3% among 2,300; shares compounds with m5-HT2A agonist;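 active = mean activation above the mean of DMSO-only wells plus 3 SD, cut at about 0.5% in these data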
# Target sequence (P35372 whole entry, looked up): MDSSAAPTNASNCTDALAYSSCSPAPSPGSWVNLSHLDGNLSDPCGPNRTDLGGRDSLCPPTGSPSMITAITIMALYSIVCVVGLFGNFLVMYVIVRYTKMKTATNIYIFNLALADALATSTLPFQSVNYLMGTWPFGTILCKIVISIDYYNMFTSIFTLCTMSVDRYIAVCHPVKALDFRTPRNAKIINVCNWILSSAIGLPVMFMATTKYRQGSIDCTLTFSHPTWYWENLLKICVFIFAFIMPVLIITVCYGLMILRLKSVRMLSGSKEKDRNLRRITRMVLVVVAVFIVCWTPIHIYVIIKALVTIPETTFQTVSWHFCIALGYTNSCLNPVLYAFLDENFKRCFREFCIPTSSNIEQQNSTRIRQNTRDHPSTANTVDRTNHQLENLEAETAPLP
# HTR2A ag conf = mouse HTR2A agonists, beta-arrestin recruitment, confirmation, cell-based, luminescence, CHO-K1 PathHunter, triplicate. hit rate 19% among 2,300. DMSO 0%, 30 µM serotonin 100%. shares compounds with m5-HT2A agonist. activation, % at 7.6 µM;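 active = mean activation across triplicates above the hit threshold derived in the original primary screen, cut at about 15% in these data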
# The depositor's hits bear a star; · = no result shown.
SMILES,CXCR6 inh,EBI2 antag,APJ antagonist,CCR6 antagonist,APJ ag,m5-HT2A agonist,OPRM1 ag,HTR2A ag conf
CC(C)(C)c1ccc(C(=O)NCC(=O)OCCN2C(=O)c3ccccc3C2=O)cc1,-0.9,0.1,-45.8,7.0,9.2,-3.6,·,·
O=C(COC(=O)c1ccc([N+](=O)[O-])s1)NC(=O)NCc1ccccc1,-14.2,-2.7,-30.3,8.3,1.9,-7.5,·,·
COc1ccc(OC)c(NC(=O)CSc2nc3[nH]c(=O)[nH]c(=O)c3s2)c1,-0.7,2.9,·,7.6,·,18.3*,-0.7,0.8
CN(CCC1CCOCC1)Cc1nc(Cc2ccccc2F)no1,5.6,1.3,-7.0,6.5,-8.1,4.7,·,·
Cc1cc(C)n(/N=C/c2ccc(O)cc2)c(=O)c1C#N,2.8,-1.2,-0.5,-3.1,-4.6,20.3*,-0.6,-3.8
COC(=O)c1sc(N)nc1C(C)(C)C,-5.7,-6.5,4.8,2.0,2.8,3.1,·,·
COc1ccc(CC(=O)Nc2c3c(nn2-c2cccc(C)c2C)CS(=O)C3)cc1OC (configuration not stated),0.9,7.9,-10.2,13.4,1.8,-3.5,·,·
OC(COCc1cccs1)CN1CCN(c2ccccn2)CC1 (configuration not stated),11.9,-0.1,7.7,-3.9,1.8,19.7*,-0.5,80.2*
Nc1ncnc2c1ncn2[C@@H]1O[C@H](C(=O)N2CCN(c3nc4ccccc4o3)CC2)[C@@H](O)[C@H]1O,-1.0,-1.5,·,·,·,-1.2,·,·
COP(=O)(OC)c1nc(-c2cccc3ccccc23)oc1N1CCCCC1,-0.6,2.7,1.2,7.8,-4.1,3.5,·,·
CC(C)(C)C(=O)N(Cc1nc2ccccc2c(=O)[nH]1)Cc1cccs1,8.7,5.4,23.4,9.6,1.7,14.7*,-0.6,-6.4
CSc1ccc(N2CCN(CCCNC(=O)Nc3ccccc3F)CC2)cc1,-4.8,9.4,5.3,15.8,-1.7,16.8*,-0.5,39.0*
CN1CCN(S(=O)(=O)c2cc([N+](=O)[O-])ccc2N/N=C/c2ccc(Cl)cc2)CC1,3.0,-9.4,7.6,-2.9,4.3,-6.3,·,·
O=C(Cc1ccc(NC(=O)C2CCCN(C(=O)C3CC3)C2)cc1)Nc1cccc(C(=O)N2CCCC2)c1 (configuration not stated),-9.1,-4.6,·,-6.7,·,15.3*,-0.8,-3.8
O=S1(=O)CCC(NC(=S)N2CCCCC2)C1 (configuration not stated),-4.2,-13.5,-6.6,10.4,5.3,17.1*,-0.5,-2.8
O=C(NCc1ccco1)/C(=C\c1ccco1)NC(=O)c1ccccc1Cl,-4.5,-4.3,-21.0,8.9,-3.0,3.5,·,·
CC(C)c1ccc(S(=O)(=O)c2cnc(=S)[nH]c2N)cc1,8.1,0.6,11.4,10.2,-1.7,5.1,·,·
COc1cc(CC(=O)Nc2c(-c3ccccc3)[nH][nH]c2=O)cc(OC)c1,·,-2.5,·,·,·,-0.8,·,·
COc1ccc(C2=CC(=O)C[C@H](c3ccc(F)cc3)C2)cc1F,3.3,34.1,11.4,19.6,-4.5,2.5,·,·
COC(=O)CNc1n[nH]c(=S)[nH]c1=O,1.8,-1.6,13.0,5.4,-1.4,16.7*,-0.6,-2.1
CCOc1ccc(-c2nnc3ccc(SCC(=O)Nc4nc5ccc(C)cc5s4)nn23)cc1,9.3,2.8,5.4,-20.1,-0.3,16.5*,-0.4,-2.2
CCC(C)N1CC(C(=O)NC2CCCCC2)CC1=O (configuration not stated),-13.7,4.6,-12.9,15.0,-2.1,-5.2,·,·
Cc1nc2ccccc2c(=O)n1-c1ccc(NS(=O)(=O)c2ccccc2)cc1,-6.5,-4.2,-8.6,13.9,-3.0,14.9*,-0.5,-1.9
CC(=O)NCCNC(=O)C1Cc2c(-c3ccc4c(c3)OCO4)ccnc2O1 (configuration not stated),-5.8,-4.8,·,·,·,2.0,·,·
CC(C)NC1CS(=O)(=O)CC1O (configuration not stated),-0.2,-4.8,12.3,-7.9,-4.5,2.5,·,·
SMILES,CXCR6 inh,EBI2 antag,APJ antagonist,CCR6 antagonist,APJ ag,m5-HT2A agonist,OPRM1 ag,HTR2A ag conf
CCCc1[nH]nc2c1C(c1ccsc1)C(C#N)=C(N)O2 (configuration not stated),-3.6,-18.1,19.6,5.1,-3.3,21.0*,-0.6,-3.7
CCOC(=O)c1ccc(N2N=C(C)/C(=C/C=C/c3ccco3)C2=O)cc1,14.3,10.9,22.8,-12.9,-5.9,4.9,·,·
C=CCN1C(=O)C(O)(CC(=O)c2ccc(N)cc2)c2ccccc21 (configuration not stated),1.5,-23.2,9.4,4.4,-1.5,23.0*,-0.7,-4.3
O=c1[nH]ccc2c(O)cccc12,1.4,-6.5,13.3,7.8,-10.2,16.2*,0.7*,3.8
Cc1cccc(N2CCN(C(=O)c3cc4ccccc4oc3=O)CC2)c1C,-4.1,1.8,7.7,-5.2,-1.5,15.8*,-0.2,-4.8
CC(=O)c1ccc(Nc2ccc([N+](=O)[O-])c3nonc23)cc1,31.6,7.5,36.3,40.1,-4.7,-5.2,·,·
COc1ccc(CCNC(=O)c2ccc(Cl)cc2)cc1OC,7.7,2.0,0.5,12.9,-2.1,6.3,·,·
COc1ccc2c(c1)c(=O)oc1cc(OCC(=O)NC3CC3)ccc12,5.6,-1.6,14.6,9.1,-0.1,15.3*,-0.3,-4.2
COC(=O)CNC(=O)C1Cc2ccccc2CN1S(=O)(=O)c1cccs1 (configuration not stated),-1.4,14.8,-11.9,4.0,-2.6,3.4,·,·
CC(NC(=O)Nc1ccccc1C(F)(F)F)C1CCCO1 (configuration not stated),-8.3,-0.5,20.0,-15.2,-1.7,26.1*,-0.4,3.2
CN1CCN(S(=O)(=O)c2cccc(S(=O)(=O)c3ccc(Cl)c(Cl)c3)c2)CC1,-14.4,-8.2,12.3,19.4,-3.1,-4.3,·,·
CCOC(=O)c1c(C)nc2c(c1-c1ccccc1)C(=O)CCC2,-2.0,-1.3,-20.7,-4.0,0.5,2.5,·,·
Cc1nnc(SCC(=O)c2ccc([N+](=O)[O-])cc2)s1,-8.1,4.6,-26.5,-15.3,3.3,15.4*,0.5*,-1.9
COCCCNC(=O)c1csc([C@H]2C[C@H](O)[C@@H](CO)O2)n1,2.5,-6.7,·,·,·,18.6*,-0.5,-3.9

# Bioassay records from PubChem.
